Laboratory results: the EternaBench riboswitch data

Tested on: MS2 coat protein
Test: apparent Kd, MS2 coat protein; higher = weaker binding; RNA-MaP array
Summary of the method: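 The designed RNAs, transcribed from sequenced DNA templates on an Illumina sequencing chip, were incubated with fluorescently labeled MS2 coat protein at room temperature. Protein ranged from 1.5 nM to 3 μM, with 0.8–1.5 h incubation at the lowest and 10–20 min at the highest concentrations, in Tris-HCl pH 7.5 buffer with KCl, MgCl2, BSA, DTT, tRNA and Tween20, with or without input ligand. The median of per-cluster binding-curve fits gives the apparent Kd, and designs measured on fewer than 10 clusters were excluded.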

[1] = designed as: OFF switch for flavin mononucleotide, no ligand
[2] = ligand present: flavin mononucleotide, designed as: OFF switch for flavin mononucleotide
[3] = designed as: ON switch for flavin mononucleotide, no ligand
[4] = ligand present: flavin mononucleotide, designed as: ON switch for flavin mononucleotide
[5] = designed as: ON switch for tryptophan, no ligand
[6] = ligand present: tryptophan, designed as: ON switch for tryptophan

Sequence | apparent Kd [1] [nM] | apparent Kd [2] [nM] | also measured
UCACGGUCAGGAUAUCCUACCUUAGGGCAACCAUGGUAAACGGAGAAGGGACAUGAGGAUCACCCAUGUACAGC | 12.9 | 26.8 | 
UCCUACAAAGUCAGGAUAUUCGCACAGUCACGAGGGAAGAAGGGACAUGAGGAUCACCCAUGUAUUUACGCGUA | 20.4 | 27.2 | 
GGUUAACAUGAGGAUCACCCAUGUAAGGAUAUCGGGCUGUCCAGGCGAUAGUACACGUCGAGAAGGUACGCGGU | 10.8 | 12.2 | 
UCUAUGCUAACAGGAUAUCGCGGCACGAUGCUUCGAGAAGGGUUAACAUGAGGAUCACCCAUGUGUGUCCUACGGAGACCGCGC | 9.01 | 11.8 | 
AUAGCAAAAGUGAGGAUAUUCGACAUAGAACGCAUGAAGAAGGCACAUGAGGAUCACCCAUGUUCUCGUUAGUA | 10.6 | 14.1 | 
GCCGUUCGAGAGAAGGUUGUACGCGCCACGCGCACAUGAGGAUCACCCAUGUCCUCCAAACUCACAAAGGAUAUCUUAAGAACA | 415 | 508 | 
UGGAAAUGAAUAGGAUAUCAGUGUUGUCUAUAACAUGAGGAUCACCCAUGUUUCCAUUGGCCUCGUGAGAAGGAUUCUAGUAUU |  |  | apparent Kd [3]: 81.6 nM; apparent Kd [4]: 22.3 nM
UAGGAUAACACAGGAUAUACCCUUGUCGUCGGUUCUAAAUUACAUGAGGAUCACCCAUGUCUAAGGUAGAAGGGUGUUUGCGGU | 31.6 | 29.6 | 
GGCUCCGUAGGAUAUCGUAUUAGCGACAUGAGGAUCACCCAUGUUCAUUUGUCCUCAAUACGAGAAGGACGAACUC | 16.1 | 18.3 | 
ACGCACAUGAGGAUCACCCAUGUGAACCUACGAGGACCGGUACGGCCGCCACUCGCUGUUCCUACCGGCUUAAUUGUCACUGGGU |  |  | apparent Kd [5]: 36.5 nM; apparent Kd [6]: 35 nM
UCAAUACAGUCGGCCGCCACUGUAACCAAACCUACAUACCAACAUGAGGAUCACCCAUGUUUAUACAGGACCGGGACCUCUAUGA |  |  | apparent Kd [5]: 36.6 nM; apparent Kd [6]: 28.5 nM
GCAAUAACAGCAGGAUAUCGUCUCACAUGAGGAUCACCCAUGUUACUAAGUGGCUACUAGGAUUACGAGAAGGGCUGUCCACGC | 10.7 | 7.78 | 
CAUUUCUUCACAGGAUAUGCCGUACAUGAGGAUCACCCAUGUGGGUGGGCGUAGCACUGUAGUGCGCAGAAGGGUGGAUCCGAC | 113 | 79.2 | 
CGAAAACAUGAGGAUCACCCAUGUUAGGAUAUGAGGAUGGUAUAGUAUACGGUGUAGAUCAGAAGGAACGGUGG | 11.4 | 11.6 | 
UCCAGACAUGAGGAUCACCCAUGUUGUGAUACCAGAACCGUGGAGUUCCCUUGGCAGCACUAAGAAGUUCCUGGAUCAGCUAGCG |  |  | apparent Kd (designed as: ON switch for theophylline, no ligand): 27.6 nM; apparent Kd (ligand present: theophylline, designed as: ON switch for theophylline): 32.8 nM
AUGGUCUCUUAAGGAUAUAGCUAUACAGAGCGCACGUAGGUUAAAUACAUGAGGAUCACCCAUGUCUAGAAGGUAAGUACCGGA |  |  | apparent Kd [3]: 11.6 nM; apparent Kd [4]: 11.1 nM
GGAAUCUUUCGAGGAUAUGUCCCACAAUAGUGCCUACCGGGUAACAUGAGGAUCACCCAUGUGAGACAGAAGGCGAGGUUUGGC | 9.86 | 38 | 
CAUAUGUUAGGAUAUAAGUUUAGAUCAUGCGUGUUUAUGGCUUAGAAGGAACAUGAGGAUCACCCAUGUAACAG | 21.2 | 22.3 | 
ACGGGACAUGAGGAUCACCCAUGUUAGGAUAUACGAACUUCGCCGAACGUGACCAAUUGUAGAAGGAACUUGGU | 17.2 | 14 | 
UCGGCACAUGAGGAUCACCCAUGUAAGGAUAUACGAAGCUUGCAGUCGCUGUUAUUUGGUAGAAGGUACCCUCG | 14.5 | 12.5 | 
UUUCUCAAUGUCAGGAUAUAGAUUUGACAUCCUCACUAGAAGGGACAUGAGGAUCACCCAUGUGUCAAUGCGGC |  | 17.6 | 
CUAGGUCAAGGAUAUACAUGAGGAUCACCCAUGUAAGAACCUAGUAGGGUCGUCCGAGGUAGAAGGUGAGCAUU | 24.9 | 19.6 | 
GCGCGGCGUGAAGGAUAUGGUUCAGUACAUGAGGAUCACCCAUGUCAGACAGCAUCGGGGCCGUCCCAGAAGGUCACACGUUUU |  |  | apparent Kd [3]: 9.14 nM; apparent Kd [4]: 7.36 nM
GAACGGAGAGAAGGAUAUGGCAUAUUGCCUCACAUGAGGAUCACCCAUGUCAAGACAAAGCGAUCCCAGAAGGUCUCACAACAU |  |  | apparent Kd [3]: 60.1 nM; apparent Kd [4]: 26.8 nM
